Measurements reported in ChEMBL document CHEMBL1133742, “17beta-O-Aminoalkyloximes of 5beta-androstane-3beta,14beta-diol with digitalis-like activity: synthesis, cardiotonic activity, structure-activity relationships, and molecular modeling of the Na(+),K(+)-ATPase receptor” (J Med Chem, 2000).

Tests used:
[1] = target: Sodium/potassium-transporting ATPase; test: In vitro inhibitory concentration against dog kidney Na+/K+ ATPase; type: protein-complex assay, Canis lupus familiaris
In short: (§1)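 Na+,K+-ATPase isolated and purified from dog kidney. Inhibition measured as percent hydrolysis of 32P-ATP with versus without compound. […] Single-concentration entries report percent inhibition at the stated concentration. Compounds tested within 1–4 h of dissolution.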

[2] = Percent increase in force of contraction in vitro determined using electrically driven guinea pig left atrium.; type: functional; settings: Cavia porcellus, Cardiac atrium
In short: (§2)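 Isolated guinea pig atria in solution bubbled with 95% O2/5% CO2, field-stimulated by platinum electrodes at 1 Hz (1 ms square pulses, twice threshold voltage). After 60 min equilibration, cumulative concentrations added, each held until maximal response or arrhythmia.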

Cavia porcellus = species on record: Cavia porcellus; test: Concentration producing 50% of the maximal increase in the force of contraction in isolated guinea pig left atrium; type: functional; settings: Cardiac atrium; in short: as §2
[3] = In vitro maximum inotropic effect on contractile force of an electrically driven guinea pig left atrium.; type: functional, Cavia porcellus, Cardiac atrium; in short: as §2
[4] = target: Sodium/potassium-transporting ATPase subunit alpha-1 (Canis lupus familiaris, UniProt P50997); test: In vitro inhibitory concentration against dog kidney Na+,K+-ATPase
In short: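 Na+,K+-ATPase isolated and purified from dog kidney. Inhibition measured as percent hydrolysis of 32P-ATP with versus without compound. Single-concentration entries report percent inhibition at the stated concentration. Compounds tested within 1–4 h of dissolution.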

[5] = Compound at 100 uM was tested in vitro for the inhibition of dog kidney Na+/K+ ATPase; settings: Canis lupus familiaris, target entry is the homologue from another species; in short: as §1

Compound | IC50 [1] [µM] | Emax [2] [%] | EC50 (Cavia porcellus) [µM] | Concentration giving maximal inotropic effect [3] [µM] | IC50 [4] [µM] | inhibition [5] [%]
C[C@]12CC[C@H](O)C[C@H]1CC[C@@H]1[C@@H]2CC[C@]2(C)/C(=N/OCCN)CC[C@]12O | > 100 | – | – | – | – | –
CC(/C=N/OCCCCN)=C\[C@H]1CC[C@]2(O)[C@@H]3CC[C@@H]4C[C@@H](O)CC[C@]4(C)[C@H]3CC[C@]12C | 1.26 | 106 | 4 | – | – | –
CN(C)CCCCO/N=C/[C@H]1CC[C@]2(O)[C@@H]3CC[C@@H]4C[C@@H](O)CC[C@]4(C)[C@H]3CC[C@]12C | 2 | 214 | 4.7 | – | – | –
C[C@]12CC[C@H](O)C[C@H]1CC[C@@H]1[C@@H]2CC[C@]2(C)[C@@H](/C=C/C=C/CCN)CC[C@]12O | 0.08 | 98 | 0.38 | – | – | –
C[C@]12CC[C@H](O)C[C@H]1CC[C@@H]1[C@@H]2CC[C@]2(C)[C@@H](CNOCCN)CC[C@]12O.Cl.Cl | 1.58 | 135 | 8 | 100 | – | –
CN(C)CCO/N=C1\CC[C@]2(O)[C@@H]3CC[C@@H]4C[C@@H](O)CC[C@]4(C)[C@H]3CC[C@]12C | > 100 | – | – | – | – | –
CN(C)CCO/N=C/C[C@H]1CC[C@]2(O)[C@@H]3CC[C@@H]4C[C@@H](O)CC[C@]4(C)[C@H]3CC[C@]12C | 0.63 | 73 | 1.8 | – | – | –
CN(C)CCCO/N=C/C=C1\CC[C@]2(O)[C@@H]3CC[C@@H]4C[C@@H](O)CC[C@]4(C)[C@H]3CC[C@]12C | 160 | – | – | – | – | –
CN(C)CCO/N=C\C=C1/CC[C@]2(O)[C@@H]3CC[C@@H]4C[C@@H](O)CC[C@]4(C)[C@H]3CC[C@]12C | 12.5 | – | – | – | – | –
CN(C)CCONC[C@H]1CC[C@]2(O)[C@@H]3CC[C@@H]4C[C@@H](O)CC[C@]4(C)[C@H]3CC[C@]12C.Cl.Cl | 50 | 18 | – | 300 | – | –
C[C@]12CC[C@H](O)C[C@H]1CC[C@@H]1[C@@H]2CC[C@]2(C)[C@@H](CCCNOCCN)CC[C@]12O | 1 | 71 | 12 | – | – | –
C[C@]12CC[C@H](O)C[C@H]1CC[C@@H]1[C@@H]2CC[C@]2(C)[C@@H](/C=C/C=N/OCCN)CC[C@]12O | 0.02 | 155 | 0.05 | 0.3 | – | –
C[C@]12CC[C@H](O)C[C@H]1CC[C@@H]1[C@@H]2CC[C@]2(C)[C@@H](C=O)CC[C@]12O | – | 79 | 11 | 300 | 25 | –
CONC[C@H]1CC[C@]2(O)[C@@H]3CC[C@@H]4C[C@@H](O)CC[C@]4(C)[C@H]3CC[C@]12C | 79 | – | – | – | – | –
CONCCC[C@H]1CC[C@]2(O)[C@@H]3CC[C@@H]4C[C@@H](O)CC[C@]4(C)[C@H]3CC[C@]12C | > 100 | – | – | – | – | 40
C[C@]12CC[C@H](O)C[C@H]1CC[C@@H]1[C@@H]2CC[C@]2(C)[C@@H](CCCCCCCN)CC[C@]12O | – | 43 | – | 100 | 1.25 | –
CN(C)CCCCO/N=C1\CC[C@]2(O)[C@@H]3CC[C@@H]4C[C@@H](O)CC[C@]4(C)[C@H]3CC[C@]12C | > 100 | – | – | – | – | –
C[C@]12CC[C@H](O)C[C@H]1CC[C@@H]1[C@@H]2CC[C@]2(C)[C@@H](/C=C/C=N\OCC(=O)O)CC[C@]12O | > 100 | – | – | – | – | 40
C[C@]12CC[C@H](O)C[C@H]1CC[C@@H]1[C@@H]2CC[C@]2(C)[C@@H](C3=CC(=O)OC3)CC[C@]12O [DIGITOXIGENIN] | – | 200 | 0.57 | 3 | – | –
C[C@]12CC[C@H](O)C[C@H]1CC[C@@H]1[C@@H]2CC[C@]2(C)[C@@H](/C=N/OCC(=O)O)CC[C@]12O | > 100 | – | – | – | – | 0
CO/N=C/C(C)=C/[C@H]1CC[C@]2(O)[C@@H]3CC[C@@H]4C[C@@H](O)CC[C@]4(C)[C@H]3CC[C@]12C | 10 | – | – | – | – | –
C[C@]12CC[C@H](O)C[C@H]1CC[C@@H]1[C@@H]2CC[C@]2(C)[C@@H](/C=N/OCCN)CC[C@]12O | 0.16 | 145 | 0.62 | – | – | –

Compound | IC50 [1] [µM] | Emax [2] [%] | EC50 (Cavia porcellus) [µM] | Concentration giving maximal inotropic effect [3] [µM] | IC50 [4] [µM] | inhibition [5] [%]
C[C@]12CC[C@H](O)C[C@H]1CC[C@@H]1[C@@H]2CC[C@]2(C)[C@@H](CC/C=N\OCCN)CC[C@]12O | 0.08 | 70 | 1.1 | – | – | –
CCCO/N=C/C=C/[C@H]1CC[C@]2(O)[C@@H]3CC[C@@H]4C[C@@H](O)CC[C@]4(C)[C@H]3CC[C@]12C | 10 | – | – | – | – | –
CC(/C=N/OCCN(C)C)=C\[C@H]1CC[C@]2(O)[C@@H]3CC[C@@H]4C[C@@H](O)CC[C@]4(C)[C@H]3CC[C@]12C.O=C(O)/C=C/C(=O)O | 0.06 | 146 | 0.07 | 0.3 | – | –
C[C@]12CC[C@H](O)C[C@H]1CC[C@@H]1[C@@H]2CC[C@]2(C)[C@@H](CNOCCCN)CC[C@]12O | 0.4 | 237 | 3.9 | – | – | –
CN(C)CCON(C)C[C@H]1CC[C@]2(O)[C@@H]3CC[C@@H]4C[C@@H](O)CC[C@]4(C)[C@H]3CC[C@]12C | > 100 | – | – | – | – | 20
C[C@]12CC[C@H](O)C[C@H]1CC[C@@H]1[C@@H]2CC[C@]2(C)[C@@H](/C=C/C=C/CCCN)CC[C@]12O | – | 73 | 0.035 | 0.1 | 0.32 | –
CN(C)CCO/N=C/[C@H]1CC[C@]2(O)[C@@H]3CC[C@@H]4C[C@@H](O)CC[C@]4(C)[C@H]3CC[C@]12C | 1 | 39 | – | – | – | –
CN(C)CCCO/N=C1\CC[C@]2(O)[C@@H]3CC[C@@H]4C[C@@H](O)CC[C@]4(C)[C@H]3CC[C@]12C | > 100 | – | – | – | – | –
CO/N=C/C=C/[C@H]1CC[C@]2(O)[C@@H]3CC[C@@H]4C[C@@H](O)CC[C@]4(C)[C@H]3CC[C@]12C | 4 | – | – | – | – | –
C[C@]12CC[C@H](O)C[C@H]1CC[C@@H]1[C@@H]2CC[C@]2(C)[C@@H](CCC=O)CC[C@]12O | – | – | – | – | 40 | –
CN(C)CCCO/N=C/[C@H]1CC[C@]2(O)[C@@H]3CC[C@@H]4C[C@@H](O)CC[C@]4(C)[C@H]3CC[C@]12C | 0.25 | 235 | 1.3 | – | – | –
C[C@]12CC[C@H](O)C[C@H]1CC[C@@H]1[C@@H]2CC[C@]2(C)[C@@H](/C=C/C=N/OCCO)CC[C@]12O | 6.3 | 179 | 39 | 300 | – | –
C/C(C=O)=C\[C@H]1CC[C@]2(O)[C@@H]3CC[C@@H]4C[C@@H](O)CC[C@]4(C)[C@H]3CC[C@]12C | – | – | – | – | 1.58 | –
C[C@]12CC[C@H](O)C[C@H]1CC[C@@H]1[C@@H]2CC[C@]2(C)/C(=C/C=N\OCCCN)CC[C@]12O | > 100 | – | – | – | – | –
C[C@]12CC[C@H](O)C[C@H]1CC[C@@H]1[C@@H]2CC[C@]2(C)/C(=C/C=N\OCCN)CC[C@]12O | 2 | 136 | 18 | 100 | – | –
CC(/C=N/OCCO)=C\[C@H]1CC[C@]2(O)[C@@H]3CC[C@@H]4C[C@@H](O)CC[C@]4(C)[C@H]3CC[C@]12C | 7.9 | 175 | 23 | 300 | – | –
CO/N=C/[C@H]1CC[C@]2(O)[C@@H]3CC[C@@H]4C[C@@H](O)CC[C@]4(C)[C@H]3CC[C@]12C | 32 | – | – | – | – | –
CONC/C=C/[C@H]1CC[C@]2(O)[C@@H]3CC[C@@H]4C[C@@H](O)CC[C@]4(C)[C@H]3CC[C@]12C | 40 | – | – | – | – | –
C[C@]12CC[C@H](O)C[C@H]1CC[C@@H]1[C@@H]2CC[C@]2(C)[C@@H](/C=C/C=O)CC[C@]12O | – | 45 | 4 | – | 0.25 | –
CCCO/N=C/C(C)=C/[C@H]1CC[C@]2(O)[C@@H]3CC[C@@H]4C[C@@H](O)CC[C@]4(C)[C@H]3CC[C@]12C | > 10 | – | – | – | – | 40
CN(C)CCO/N=C/C=C/C=C/[C@H]1CC[C@]2(O)[C@@H]3CC[C@@H]4C[C@@H](O)CC[C@]4(C)[C@H]3CC[C@]12C.O=C(O)C(=O)O | – | 145 | 20 | 100 | 6.3 | –
